Compound activity (PubChem BioAssay)
Arrestin-AP2 inh – inhibitors of human beta-arrestin and AP2 interaction; actives 0.31% (n = 340,000); inhibition, % at 10 µM; AID 504490; FITC-arrestin peptide / GST-AP2 beads, flow cytometry; AP2 beta2 appendage carries R879A mutation;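 active = inhibition above a set limit, near 3 SD of compounds lacking own fluorescence, cut at about 54% in these data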;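 note: plate controls were DMSO wells for no effect and 5 µM unlabelled arrestin peptide for full effect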
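system = GST-tagged AP2 beta2-adaptin appendage (R879A) on 4 µm glutathione beads | reagent = FITC-labelled arrestin peptide probe, 50 nM final | schedule = compound with beads 12 min RT, then probe 1 h RT | signal = HyperCyt-sampled flow cytometry, FL1 channel, ex 488/em 535 nm | read-out = percent response from loss of bead-bound FITC fluorescence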
Cardio protect – modulators protecting cardiomyocytes from myocardial damage; H9c2 cardiomyocytes, H2O2 injury protection, ATPLite, 2 h; protection from H2O2 cell death, % at 20 µM; actives 0.63% (n = 360,000);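 active = compounds giving at least 50% protection of heart cells from peroxide-induced death in the single-dose screen, raw or plate-pattern-corrected value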;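 note: 0% = DMSO wells with peroxide and 100% = DMSO wells without peroxide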
iPSC survival up – increases survival of single human iPS cells. survival enhancement, % at 20 µM. hiPSC single-cell survival, ATPlite luminescence; 100% = ROCK inhibitor wells, 0% = DMSO. actives 0.044% (n = 360,000); in the data active = survival enhancement above about 18%;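 note: cells exposed to compounds for 16 hours before the ATP read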
FAS TE block – inhibitors of human fatty acid synthase thioesterase domain; P49327; recombinant FAS-TE, OMFH fluorogenic substrate, fluorescence endpoint; inhibition, % at 15 µM; actives 0.67% (n = 360,000); AID 602261;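 active = compounds whose normalised, plate-corrected inhibition of enzyme fluorescence in the single-dose primary screen is 50% or more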;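 note: 0% = DMSO with enzyme and 100% = substrate without enzyme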
Target sequence (P49327 whole entry, looked up, the tested form may be a part): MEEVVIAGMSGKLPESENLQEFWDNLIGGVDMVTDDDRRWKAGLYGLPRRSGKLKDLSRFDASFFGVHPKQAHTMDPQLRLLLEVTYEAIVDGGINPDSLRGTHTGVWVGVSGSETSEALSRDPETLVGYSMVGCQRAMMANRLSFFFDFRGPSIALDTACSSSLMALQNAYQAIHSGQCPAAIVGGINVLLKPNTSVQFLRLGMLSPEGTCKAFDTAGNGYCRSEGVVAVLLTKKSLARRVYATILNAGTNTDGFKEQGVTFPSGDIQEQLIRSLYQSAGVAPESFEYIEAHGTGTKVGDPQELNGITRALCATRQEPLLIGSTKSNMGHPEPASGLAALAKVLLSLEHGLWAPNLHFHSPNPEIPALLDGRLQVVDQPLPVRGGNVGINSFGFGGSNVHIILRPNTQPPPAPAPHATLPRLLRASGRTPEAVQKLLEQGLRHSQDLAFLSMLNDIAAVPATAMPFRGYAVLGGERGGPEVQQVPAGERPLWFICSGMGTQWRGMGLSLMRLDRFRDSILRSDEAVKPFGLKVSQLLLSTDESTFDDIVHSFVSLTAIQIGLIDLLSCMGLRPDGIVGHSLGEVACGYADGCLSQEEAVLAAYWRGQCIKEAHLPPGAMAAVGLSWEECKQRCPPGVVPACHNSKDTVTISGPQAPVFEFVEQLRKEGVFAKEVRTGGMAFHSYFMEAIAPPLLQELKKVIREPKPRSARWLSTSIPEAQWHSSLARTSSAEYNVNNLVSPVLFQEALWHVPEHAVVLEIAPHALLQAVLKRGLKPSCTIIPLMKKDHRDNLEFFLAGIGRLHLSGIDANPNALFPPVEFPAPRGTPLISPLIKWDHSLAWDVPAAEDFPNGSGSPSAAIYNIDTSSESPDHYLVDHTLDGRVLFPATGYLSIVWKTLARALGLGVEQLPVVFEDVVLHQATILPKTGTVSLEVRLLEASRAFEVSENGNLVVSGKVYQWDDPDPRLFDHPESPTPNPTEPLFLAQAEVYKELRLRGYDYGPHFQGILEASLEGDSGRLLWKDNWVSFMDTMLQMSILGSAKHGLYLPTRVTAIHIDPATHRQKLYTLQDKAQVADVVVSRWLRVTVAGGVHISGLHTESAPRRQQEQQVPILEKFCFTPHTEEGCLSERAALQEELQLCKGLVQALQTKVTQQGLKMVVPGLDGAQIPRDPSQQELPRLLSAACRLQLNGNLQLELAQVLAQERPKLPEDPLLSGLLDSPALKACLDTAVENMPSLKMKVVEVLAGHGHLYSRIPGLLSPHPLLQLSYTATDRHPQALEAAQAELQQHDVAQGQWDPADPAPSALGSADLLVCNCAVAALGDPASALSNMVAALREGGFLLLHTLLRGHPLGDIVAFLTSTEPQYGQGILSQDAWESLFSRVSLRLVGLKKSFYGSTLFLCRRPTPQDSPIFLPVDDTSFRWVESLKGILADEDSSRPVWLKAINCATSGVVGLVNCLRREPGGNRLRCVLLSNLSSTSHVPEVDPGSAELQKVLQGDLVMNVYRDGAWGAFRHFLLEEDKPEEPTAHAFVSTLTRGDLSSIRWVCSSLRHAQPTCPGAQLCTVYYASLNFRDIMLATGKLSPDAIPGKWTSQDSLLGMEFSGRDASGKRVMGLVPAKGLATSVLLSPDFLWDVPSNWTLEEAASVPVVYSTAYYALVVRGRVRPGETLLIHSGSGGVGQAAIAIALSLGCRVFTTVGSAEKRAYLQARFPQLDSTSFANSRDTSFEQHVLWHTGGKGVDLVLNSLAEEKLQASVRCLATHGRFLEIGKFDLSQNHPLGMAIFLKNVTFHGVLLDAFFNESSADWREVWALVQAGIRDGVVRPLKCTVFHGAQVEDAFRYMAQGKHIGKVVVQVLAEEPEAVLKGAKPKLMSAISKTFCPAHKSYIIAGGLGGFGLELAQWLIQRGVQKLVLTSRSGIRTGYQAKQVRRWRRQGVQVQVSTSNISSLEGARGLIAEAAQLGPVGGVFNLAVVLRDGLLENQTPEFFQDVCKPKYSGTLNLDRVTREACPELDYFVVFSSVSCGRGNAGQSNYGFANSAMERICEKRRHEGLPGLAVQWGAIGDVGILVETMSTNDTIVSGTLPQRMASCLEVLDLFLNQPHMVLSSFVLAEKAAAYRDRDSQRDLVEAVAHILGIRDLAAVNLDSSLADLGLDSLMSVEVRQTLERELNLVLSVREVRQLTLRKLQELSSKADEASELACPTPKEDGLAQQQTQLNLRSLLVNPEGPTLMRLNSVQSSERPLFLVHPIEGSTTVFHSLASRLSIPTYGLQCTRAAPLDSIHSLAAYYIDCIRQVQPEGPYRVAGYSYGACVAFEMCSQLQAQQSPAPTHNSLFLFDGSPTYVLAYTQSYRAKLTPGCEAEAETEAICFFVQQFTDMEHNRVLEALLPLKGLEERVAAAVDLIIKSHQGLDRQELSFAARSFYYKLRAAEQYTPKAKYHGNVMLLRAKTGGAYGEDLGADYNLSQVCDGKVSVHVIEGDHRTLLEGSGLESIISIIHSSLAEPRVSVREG
GRIN3A LBD mod – NR3A (human) ligand-binding domain modulation | NR3A LBD differential scanning fluorimetry, Tm shift; 0% = protein alone, 100% = glycine-bound protein | Tm shift relative to glycine control, % at 25 µM | actives 2.5% (n = 340,000) | AID 1259313;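 active = melting temperature shift of at least 10% of the positive control shift, at one fixed dose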
SENP1 FRET inh – inhibitors of human SENP1 SUMO protease catalytic domain | Q9P0U3 | recombinant SENP1 catalytic domain, CyPet-SUMO1-YPet FRET cleavage | inhibition, % at 10 µM | actives 0.21% (n = 360,000);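 active = inhibition at least 30% at 10 µM, raw YFP signal under a set limit, fluorescence ratio 0.5 to 1.5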;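 note: 0% = enzyme with DMSO and 100% = no enzyme wells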
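System: Recombinant human SENP1 catalytic domain, His6-tagged | Incubation: Enzyme reaction for 50 min at room temperature, dark | Medium: Tris pH 8 with BME, BSA, NP40 and catalase | Also added: 25 nM SUMO1 FRET substrate | Compound: 10 µM single point, 0.5% DMSO | Measured by: FRET fluorescence in CFP and YFP emission channels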
* hit, by the source's call. In the library only some 4% were active in any assay of this set; here they are far more common.

Screening Cc1cc([N+](=O)[O-])ccc1-c1ccc(C2Nc3ccccc3C(=O)N2O)o1 (configuration not stated) returned Arrestin-AP2 inh 3, Cardio protect 63*, iPSC survival up 2, FAS TE block -68, GRIN3A LBD mod 30* and SENP1 FRET inh 0.
Cc1ccc(C)c(NCCCCCCCC(=O)O)c1 was read as Cardio protect 4, iPSC survival up 0, FAS TE block -14 and SENP1 FRET inh 0.
`Nc1ccn([C@@H]2O[C@H](C(=O)Nc3ccc(Oc4ccccc4)nc3)[C@@H](O)[C@H]2O)c(=O)n1` gave Cardio protect 3, iPSC survival up -2, FAS TE block -5 and SENP1 FRET inh -1.
COC(=O)[C@]12CCCCC=C1N(Cc1ccc3c(c1)OCO3)C(=O)[C@H](CC(=O)NCCCCc1ccccc1)C2 was read as SENP1 FRET inh 4.
`COc1ccc(-n2nnnc2-c2cccnc2)cc1` gave Arrestin-AP2 inh 6, Cardio protect -8, iPSC survival up 1, FAS TE block -7, GRIN3A LBD mod 15* and SENP1 FRET inh 3.
`CCNc1nc(NCc2ccccc2)nc(SCC(=O)Nc2ccccc2)n1` gave Arrestin-AP2 inh -10, Cardio protect -3, iPSC survival up 1, FAS TE block 14, GRIN3A LBD mod -17 and SENP1 FRET inh 2.
For CCOC(=O)[C@]12CCCC=C1N(CCc1ccc(OC)c(OC)c1)C(=O)[C@H](CC(=O)NCC13CC4CC(CC(C4)C1)C3)C2 the results were SENP1 FRET inh -1.
`CC(OC(=O)c1ccc(NS(=O)(=O)c2ccc3[nH]c(=O)[nH]c3c2)cc1)C(=O)Nc1ccc(Cl)cc1` (configuration not stated) gave Arrestin-AP2 inh 46, Cardio protect -3, iPSC survival up 1, FAS TE block 23, GRIN3A LBD mod 15* and SENP1 FRET inh 4.
O=C(/C=C/c1ccc(N2CCCCC2)c([N+](=O)[O-])c1)c1ccc(O)cc1 was read as Arrestin-AP2 inh -2, Cardio protect -13, iPSC survival up -1, FAS TE block 7, GRIN3A LBD mod 11* and SENP1 FRET inh 3.
Screening CCCCCCc1nc2nc(Cl)c(Cl)nc2[nH]1 returned Cardio protect -10, iPSC survival up -2, FAS TE block -1 and SENP1 FRET inh 1.
Screening O=C(Nc1ccc(Cl)c(Cl)c1)N[C@@H]1CC[C@@H](CCn2cc(C3CCCCC3)nn2)O[C@@H]1CO returned SENP1 FRET inh 3.
For COC(=O)c1ccc(NC(=O)NCCCl)cc1 the results were Arrestin-AP2 inh 43, Cardio protect -8, iPSC survival up -1, FAS TE block -3, GRIN3A LBD mod 1 and SENP1 FRET inh 1.
For COc1ccc(C(=O)Nc2nc3ccccc3s2)cc1 the results were Arrestin-AP2 inh 3, Cardio protect -18, iPSC survival up -1, FAS TE block 10, GRIN3A LBD mod 26* and SENP1 FRET inh 4.
Screening CCOC(=O)C1CCN(S(=O)(=O)c2ccc3c(c2)CC(C)N3C(=O)C2CCC2)CC1 (configuration not stated) returned Arrestin-AP2 inh 8, Cardio protect -3, iPSC survival up 1, FAS TE block 16, GRIN3A LBD mod 24* and SENP1 FRET inh 1.
For Cc1ccc(/C=N/NC(=O)c2nnn(-c3nonc3N)c2CN(C)c2ccccc2)s1 the results were Arrestin-AP2 inh 7, Cardio protect 0, iPSC survival up 0, FAS TE block 32, GRIN3A LBD mod 18* and SENP1 FRET inh -1.
For O=C(Nc1nnc(CC2=CCCCC2)s1)Nc1ccccc1F the results were GRIN3A LBD mod 0.
Screening O=C(NC(=S)Nc1nc(-c2ccc(Br)cc2)cs1)c1ccco1 returned Arrestin-AP2 inh -8, Cardio protect 1, iPSC survival up -1, FAS TE block 1, GRIN3A LBD mod 30* and SENP1 FRET inh 1.
`CC1OC(CCc2cccc(Cl)c2)Cc2[nH]c(=S)[nH]c(=O)c21` (configuration not stated) gave iPSC survival up 1, FAS TE block -3 and SENP1 FRET inh 3.
CCOC(=O)Cn1cc(Cn2c3ccccc3c(=O)n2C(C)C)nn1 was read as Cardio protect 10, iPSC survival up 2, FAS TE block -10 and SENP1 FRET inh 2.
Screening Cc1cccc(-n2[nH]c(C)c(C=Nc3ccc4[nH]c(=O)[nH]c4c3)c2=O)c1 returned Arrestin-AP2 inh 30, Cardio protect 56*, iPSC survival up -1, FAS TE block -4, GRIN3A LBD mod 32* and SENP1 FRET inh -7.
Cc1cccc(CN2CCC(n3nccc3NC(=O)CCCc3ccccc3)CC2)c1 was read as Cardio protect -1, iPSC survival up 1, FAS TE block 0 and SENP1 FRET inh -1.
`COc1ccccc1NC(=O)c1c(Nc2ccccc2C)sc(C(=O)Nc2cccc(Cl)c2)c1N` gave Arrestin-AP2 inh 18, Cardio protect -17, iPSC survival up -1, FAS TE block 36, GRIN3A LBD mod 31* and SENP1 FRET inh 0.
O=C(Nc1ccccc1)c1ccc(S(=O)(=O)NCC2CCCO2)cc1 (configuration not stated) was read as Arrestin-AP2 inh -1, Cardio protect -5, iPSC survival up 0, FAS TE block -5, GRIN3A LBD mod 0 and SENP1 FRET inh 0.
`COc1cc(CN2C[C@@H](CO)O[C@@H](n3cnc4c(NC(C)C)ncnc43)C2)cc(OC)c1OC` gave Cardio protect 11, iPSC survival up 1, FAS TE block -9 and SENP1 FRET inh 1.
`O=C1C=CC(=O)c2c(O)c(CO)c(CO)c(O)c21` gave Arrestin-AP2 inh 58*, Cardio protect -20, iPSC survival up -2, FAS TE block 6, GRIN3A LBD mod -3 and SENP1 FRET inh -13.
`COC(=O)c1cccc(NC(=O)NC(=O)c2ccccc2Cl)c1` gave Arrestin-AP2 inh 7, Cardio protect -1, iPSC survival up 0, FAS TE block -4, GRIN3A LBD mod 0 and SENP1 FRET inh 1.
